The values below come from ChEMBL document CHEMBL2169797, “Rediocide A, an Insecticide, induces G-protein-coupled receptor desensitization via activation of conventional protein kinase C” (J Nat Prod, 2012).

The IC50 is the point on the concentration scale where inhibition reaches its midpoint.

Activity calls are given as the source filed them. The calls are words filed in the database; no cut-off is given here.

Assay [1] addresses T1, Glucagon receptor (Homo sapiens, UniProt P47871). Kind of assay: Agonist activity at GCGR expressed in HEK293 cells assessed as calcium influx at 1 uM by Fluor-4-AM based fluorimetry in presence of GF109203X. The format is functional, cell-based. The method in brief:
(§1)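 Setup as for the GCGR calcium assay (stable GCGR/Gα16 HEK293, 2 μM Fluo-4 AM, HBSS pH 7.4). Cells preincubated 15 min with 10 μM GF109203X. Then first stimulation with compound, 100 nM glucagon or 1% DMSO. After 30 min cells washed, restimulated with 100 nM glucagon, calcium read at ex 485/em 525 nm. Three independent experiments in triplicate.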

Assay [2] has as its target T1, Glucagon receptor. The experiment in a line: Inhibition of GCGR expressed in HEK293 cells assessed as inhibition of calcium influx after 10 mins by Fluo-4-AM based fluorimetry. The format is functional, cell-based. An outline of the steps:
(§2)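 HEK293 cells stably co-expressing GCGR and Gα16 (G418/blasticidin selected) were seeded at 3 × 10^4 cells/well and cultured overnight. They were loaded with 2 μM Fluo-4 AM in HBSS (pH 7.4, 250 μM sulfinpyrazone) at 37 °C for 45 min, held 10 min at room temperature, then given agonist. Calcium was read at ex 485/em 525 nm. IC50 came from nonlinear regression, means ± SEM, n = 3.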

Assay [3] has as its target T1, Glucagon receptor. Kind of assay: Induction of GCGR desensitization expressed in HEK293 cells assessed as reduction in glucagon-induced calcium influx at 1 uM incubated for 30 mins prior to glucagon-induction by Fluo-4-AM based fluorimetry. The format is functional, cell-based. An outline of the steps: (§3)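 HEK293 cells stably co-expressing GCGR and Gα16, selected with G418/blasticidin, seeded 3 × 10^4/well overnight. Loaded with 2 μM Fluo-4 AM in HBSS with sulfinpyrazone, pH 7.4, 45 min at 37 °C. First stimulation with compound, 100 nM glucagon or 1% DMSO. After 30 min cells washed and restimulated with 100 nM glucagon. Calcium read at ex 485/em 525 nm. Three independent experiments, each in triplicate.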

Assay [4] deals with T1, Glucagon receptor. The experiment in a line: Activation of pDsRed-tagged GCGR expressed in HEK293 cells assessed as receptor internalization at 1 uM incubated after 30 mins by Hoechst staining-based fluorescence microscopy. Format: cell-based. The method in brief:
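HEK293 cells transfected with pDsRed-GCGR, grown overnight on coverslips. Stimulated 30 min at 37 °C, with 1% DMSO as negative control. Fixed in 4% formaldehyde/PBS, nuclei stained with Hoechst 33342. Surface versus internalized receptor scored by fluorescence microscopy.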

The test system of another assay is HEK293. Kind of assay: (§4) Inhibition of Drosophila MthB expressed in HEK293 cells assessed as inhibition of SunA1-30-induced calcium influx incubated for 10 mins prior to SunA1-30 addition by Fluo-4-AM based fluorimetry. The format is cell-based. The method in brief: (§5)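 HEK293 cells stably co-expressing the receptor and Gα16, seeded 3 × 10^4/well overnight. Loaded with 2 μM Fluo-4 AM in HBSS (pH 7.4, 250 μM sulfinpyrazone) 45 min at 37 °C, then pretreated with compound. Receptor-specific agonist added (SunA1-30 for Mth-B). Calcium recorded at ex 485/em 525 nm. IC50 from nonlinear regression; mean ± SEM, n = 3.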

The nature of assay [5]: as §4. The format is cell-based. An outline of the steps: as §5
Assay [6] has as its target T2, Protein kinase C (PKC) (Homo sapiens) (UniProt O94806+P41743+P17252+P05129+Q05655+P05771+Q05513+Q02156+P24723+Q15139+Q04759). The experiment in a line: Induction of PKC phosphorylation in HEK293 cells at 1 uM by Western blot analysis. Format: cell-based. Particulars: TDE = time-dependent effect. An outline of the steps:
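HEK293 cells serum-starved 4 h, then treated for various durations at 37 °C, with 100 nM TPA as reference. Lysates run on 10% SDS-PAGE and immunoblotted with an antibody detecting phosphorylated conventional and novel PKC isoforms (1:1000). Signal normalized to GAPDH, detected by ECL. Mean ± SEM, n = 3; two-tailed t test.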
Background: A western blot detects proteins with antibodies after separation by electrophoresis.

The target in assay [7] is T3, Alpha-1A adrenergic receptor (Homo sapiens, UniProt P35348).
T3 sequence (P35348 whole entry): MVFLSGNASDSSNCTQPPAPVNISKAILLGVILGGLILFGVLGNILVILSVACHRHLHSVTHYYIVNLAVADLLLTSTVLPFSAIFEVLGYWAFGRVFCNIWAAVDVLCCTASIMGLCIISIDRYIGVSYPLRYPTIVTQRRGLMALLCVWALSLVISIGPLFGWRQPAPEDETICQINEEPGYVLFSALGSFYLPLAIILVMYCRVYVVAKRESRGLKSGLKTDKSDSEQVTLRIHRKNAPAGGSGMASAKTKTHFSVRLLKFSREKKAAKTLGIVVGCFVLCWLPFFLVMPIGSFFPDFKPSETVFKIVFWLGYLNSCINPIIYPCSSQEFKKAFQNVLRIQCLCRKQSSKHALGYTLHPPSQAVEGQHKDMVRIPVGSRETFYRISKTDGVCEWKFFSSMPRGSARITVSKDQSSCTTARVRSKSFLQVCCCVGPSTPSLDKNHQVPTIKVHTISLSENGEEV
The experiment in a line: Inhibition of adrenergic receptor 1a expressed in HEK293 cells assessed as inhibition of calcium influx after 10 mins by Fluo-4-AM based fluorimetry. Format: functional, cell-based. An outline of the steps:
as §5

For assay [8], the target named is T1, Glucagon receptor. Kind of assay: Agonist activity at GCGR expressed in HEK293 cells assessed as calcium influx at 1 uM by Fluor-4-AM based fluorimetry. The format is functional, cell-based. An outline of the steps:
as §3

The target in assay [9] is T4, Alpha-1B adrenergic receptor (Homo sapiens, UniProt P35368).
T4 sequence (P35368 whole entry): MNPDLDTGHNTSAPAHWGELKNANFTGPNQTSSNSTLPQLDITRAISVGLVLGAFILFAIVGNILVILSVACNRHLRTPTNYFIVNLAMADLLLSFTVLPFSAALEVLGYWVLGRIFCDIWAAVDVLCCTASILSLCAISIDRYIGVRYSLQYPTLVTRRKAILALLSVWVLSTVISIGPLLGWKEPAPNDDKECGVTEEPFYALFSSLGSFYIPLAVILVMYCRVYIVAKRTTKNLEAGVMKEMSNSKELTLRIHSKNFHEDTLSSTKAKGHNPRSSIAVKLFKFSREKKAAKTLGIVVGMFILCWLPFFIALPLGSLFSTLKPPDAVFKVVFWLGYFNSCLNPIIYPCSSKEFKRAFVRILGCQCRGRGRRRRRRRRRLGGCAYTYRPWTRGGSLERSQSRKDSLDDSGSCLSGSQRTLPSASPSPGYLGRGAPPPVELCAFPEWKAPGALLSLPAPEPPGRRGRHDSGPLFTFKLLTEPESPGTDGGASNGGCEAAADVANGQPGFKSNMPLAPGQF
Kind of assay: Inhibition of adrenergic receptor 1b receptor expressed in HEK293 cells assessed as inhibition of calcium influx after 10 mins by Fluo-4-AM based fluorimetry. The format is functional, cell-based. The method in brief:
as §5

The target of assay [10] is Protein kinase C alpha type (Homo sapiens) (UniProt P17252). Kind of assay: Activation of human GFP-tagged PKCalpha expressed in HEK293 cells assessed as translocation from cytoplasm to membrane at 1 uM after 30 mins by Hoechst staining-based fluorescence microscopy in presence of GF109203X. The format is cell-based. The method in brief: (§6)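 HEK293 cells transfected with pCR259hPKCα-GFP, grown overnight on coverslips. Pretreated 15 min at 37 °C with GF109203 X or vehicle, then stimulated 30 min. Fixed in 4% formaldehyde/PBS, nuclei stained with Hoechst 33342 10 min at room temperature. GFP-PKCα membrane translocation imaged by inverted fluorescence microscopy.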

The target of assay [11] is T2, Protein kinase C (PKC) (Homo sapiens). The experiment in a line: Induction of PKC phosphorylation in HEK293 cells at 1 uM by Western blot analysis in presence of rotterin. Format: cell-based. The method in brief: (§7)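 Serum-starved (4 h) HEK293 cells. Phospho-PKC induced by compound (1 μM) or TPA (100 nM), each in the presence of GF109203 X (1 μM) or rottlerin (10 μM). Read by Western blot with phospho-PKC antibody, normalized to GAPDH. Mean ± SEM, n = 3; two-tailed t test.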

In assay [12] the target is T5, C-C chemokine receptor type 6 (Homo sapiens, UniProt P51684).
T5 sequence (P51684 whole entry): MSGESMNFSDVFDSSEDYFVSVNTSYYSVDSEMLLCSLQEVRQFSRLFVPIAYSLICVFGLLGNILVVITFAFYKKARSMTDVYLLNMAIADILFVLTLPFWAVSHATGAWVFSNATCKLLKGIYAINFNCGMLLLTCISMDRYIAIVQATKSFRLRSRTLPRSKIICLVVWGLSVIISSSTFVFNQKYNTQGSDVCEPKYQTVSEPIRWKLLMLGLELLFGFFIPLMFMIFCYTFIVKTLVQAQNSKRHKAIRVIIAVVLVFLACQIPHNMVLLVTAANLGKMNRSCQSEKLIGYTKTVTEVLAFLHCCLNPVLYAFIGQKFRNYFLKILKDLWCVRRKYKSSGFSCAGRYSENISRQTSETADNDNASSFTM
The experiment in a line: Inhibition of CCR6 expressed in HEK293 cells assessed as inhibition of calcium influx after 10 mins by Fluo-4-AM based fluorimetry. The format is functional, cell-based. An outline of the steps:
as §5

In assay [13] the target is T2, Protein kinase C (PKC) (Homo sapiens). Kind of assay: Induction of PKC phosphorylation in HEK293 cells at 1 uM by Western blot analysis in presence of GF109203 X. Format: cell-based. The method in brief:
as §7

Assay [14] has as its target T1, Glucagon receptor. The experiment in a line: Induction of GCGR desensitization expressed in HEK293 cells assessed as reduction in glucagon-induced calcium influx at 1 uM incubated for 30 mins prior to glucagon-induction by Fluo-4-AM based fluorimetry in presence of GF109203X. Format: functional, cell-based. An outline of the steps:
as §1

The target of assay [15] is Protein kinase C alpha type (Homo sapiens) (UniProt P17252). Kind of assay: Activation of human GFP-tagged PKCalpha expressed in HEK293 cells assessed as translocation from cytoplasm to membrane at 1 uM after 30 mins by Hoechst staining-based fluorescence microscopy. The format is cell-based. An outline of the steps:
as §6

Assay [16] has as its target T1, Glucagon receptor. The experiment in a line: Induction of GCGR desensitization expressed in HEK293 cells assessed as reduction in glucagon-induced calcium influx at 1 uM incubated for 30 mins prior to glucagon-induction by Fluo-4-AM based fluorimetry in presence of rottlerin. Format: functional, cell-based. An outline of the steps: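 Stable GCGR/Gα16 HEK293 cells loaded with 2 μM Fluo-4 AM, then preincubated 15 min with 10 μM rottlerin. First stimulation with compound, 100 nM glucagon or DMSO. After 30 min cells washed and restimulated with 100 nM glucagon. Intracellular calcium recorded at ex 485/em 525 nm. Three independent experiments in triplicate.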

Assay [17] addresses T1, Glucagon receptor. Kind of assay: Agonist activity at GCGR expressed in HEK293 cells assessed as calcium influx at 100 nM by Fluor-4-AM based fluorimetry. The format is functional, cell-based. An outline of the steps: as §2
Assay [18] concerns the target T1, Glucagon receptor. The experiment in a line: Activation of pDsRed-tagged GCGR expressed in HEK293 cells assessed as receptor internalization at 100 nM incubated after 30 mins by Hoechst staining-based fluorescence microscopy. Format: cell-based. An outline of the steps: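 HEK293 cells transfected with pDsRed-GCGR were seeded on coverslips, cultured overnight, then stimulated at 37 °C for 30 min, with 1% DMSO as the negative control. Cells were fixed in 4% formaldehyde in PBS and nuclei were stained with Hoechst 33342 for 10 min at room temperature. Receptor surface versus internalized location was judged by fluorescence microscopy.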

For assay [19], the target named is T1, Glucagon receptor. The experiment in a line: Induction of GCGR desensitization expressed in HEK293 cells assessed as reduction in calcium influx at 100 nM incubated for 30 mins prior to second-induction by Fluo-4-AM based fluorimetry. Format: functional, cell-based. An outline of the steps:
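GCGR/Gα16 stable HEK293 cells were loaded with Fluo-4 AM and given a first stimulation (100 nM glucagon or test agent; 1% DMSO as the negative control). After a 30 min incubation, cells were washed and restimulated with 100 nM glucagon, and intracellular calcium was recorded at ex 485/em 525 nm. There were three independent experiments, each in triplicate.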

In assay [20] the target is T1, Glucagon receptor. Kind of assay: Agonist activity at GCGR expressed in HEK293 cells assessed as calcium influx at 100 nM by Fluor-4-AM based fluorimetry in presence of GF109203X. The format is functional, cell-based. An outline of the steps: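 Fluo-4 AM-loaded GCGR stable HEK293 cells were preincubated with 10 μM GF109203X for 15 min, then stimulated with 100 nM glucagon, test agent or 1% DMSO. After 30 min they were washed and restimulated with 100 nM glucagon, with calcium read fluorimetrically. There were three independent experiments, each in triplicate.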

T1 sequence (P47871 whole entry): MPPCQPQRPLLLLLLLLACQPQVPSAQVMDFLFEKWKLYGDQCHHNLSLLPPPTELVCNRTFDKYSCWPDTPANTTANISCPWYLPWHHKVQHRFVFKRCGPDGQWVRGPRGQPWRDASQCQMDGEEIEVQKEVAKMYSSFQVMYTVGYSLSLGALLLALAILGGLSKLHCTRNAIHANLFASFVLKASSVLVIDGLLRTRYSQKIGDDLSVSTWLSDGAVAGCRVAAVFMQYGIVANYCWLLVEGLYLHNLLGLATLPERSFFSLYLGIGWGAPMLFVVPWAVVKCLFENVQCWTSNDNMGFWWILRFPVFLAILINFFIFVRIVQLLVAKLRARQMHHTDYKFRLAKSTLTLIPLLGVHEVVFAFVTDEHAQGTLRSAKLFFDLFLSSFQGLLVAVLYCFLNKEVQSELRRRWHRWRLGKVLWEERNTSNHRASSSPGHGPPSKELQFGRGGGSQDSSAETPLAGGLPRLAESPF

Consider `CC(C)CC(=O)O[C@H]1/C=C/C=C/C(=O)O[C@H]2[C@@H](C)C[C@@H]3[C@]2(O)[C@H](O)[C@@]2(CO)O[C@H]2[C@H]2[C@H]4OC5(c6ccccc6)O[C@@H]([C@@H](C)[C@@]23O5)[C@@]4(O)[C@](C)(O)C[C@H]2CC[C@H]1[C@H]2C` [REDIOCIDE A], for which the result (on Glucagon receptor [1]; on Glucagon receptor [8]; in assay [10]; in [13]; on Glucagon receptor [14]) was inactive. Further, the IC50 on Glucagon receptor [2] came out at 4 nM; in assay [5] it was 88 nM; in assay [7] it was 13 nM; in [9] it was 215 nM; in [12] it was 261 nM. The outcome (on Glucagon receptor [3]; at Glucagon receptor [4]; in assay [11]; in assay [15]; at Glucagon receptor [16]) was Active. Further, the inhibition entry with HEK293 is “Dose-dependent effect”. Besides, the Activity result in assay [6] is “tde”.
Consider GLUCAGON, for which the outcome at Glucagon receptor [17], at Glucagon receptor [18], on Glucagon receptor [19] and on Glucagon receptor [20] was Active.
